Laboratory results reported in the EternaBench riboswitch data.

Tested on: MS2 coat protein
Assay: apparent Kd, MS2 coat protein; higher = weaker binding; RNA-MaP array; FMN 200 µM where present
In short: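 Binding was read on Illumina sequencing-chip clusters where stalled E. coli RNA polymerase had transcribed each design. A titration of SNAP-549-labelled MS2 coat protein began at 0.7 or 1.5 nM and doubled to 3 µM, once without ligand and once with constant ligand, in 100 mM Tris-HCl pH 7.5, 80 mM KCl, 4 mM MgCl2, BSA, DTT, yeast tRNA and Tween-20. The apparent Kd is the median of filtered per-cluster binding-curve fits, based on green signal normalised to red-channel RNA signal and control-cluster median Fmax.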

[1] = designed as: ON switch for flavin mononucleotide, no ligand
[2] = ligand present: flavin mononucleotide, designed as: ON switch for flavin mononucleotide
[3] = designed as: OFF switch for flavin mononucleotide, no ligand
[4] = ligand present: flavin mononucleotide, designed as: OFF switch for flavin mononucleotide

ACAUGAGGAUCACCCAUGUAGAAUGAAGAAGGUAGAUACUUGUGACUCACCCAUGUACAUAGGACUAAGGAUAUUCUAAUAAUU
apparent Kd [1]: 0.0263 µM
apparent Kd [2]: 0.013 µM

UUUACAUGAGGAUCACCCAUGUCUGUCACCCAUGUGUGCAAUCAGGAUAUGAUAUCAAUAAUAAAUUAGAAGGGAUAACAUGAG
apparent Kd [1]: 0.0735 µM
apparent Kd [2]: 0.1 µM

UCCUUGUCCUGAGGAUAUCCGCGGUUCCCAAAAGGAGAAGGCAGGACAUGAGGAUCACCCAUGUACCGAGAAAACGUGCAGAGU
apparent Kd [3]: 0.0127 µM
apparent Kd [4]: 0.105 µM

AGCGUACAAGCUAACAUGAGGAUCACCCAUGUGGUCUCAUGCGAGGAUAUCGGGAAGGAGGAUUCCGAGAAGGUGCGGUGAGCC
apparent Kd [1]: 0.182 µM
apparent Kd [2]: 0.0438 µM

CUUGUGUUAGGAUAUGCGCCCUGAAGAAGCAGGGCCAGAGAGCAGAAGGAACAUGAGGAUCACCCAUGUGUGAC
apparent Kd [3]: 0.0603 µM
apparent Kd [4]: 0.0512 µM

UUUAUUAAUUAGAAGGCAUGAUGAAUUACAAUAGACAUGAGGAUCACCCAUGUGUAUUCAUGUCAUGAGGAUAUAGUCAUAUAU
apparent Kd [1]: 0.0103 µM
apparent Kd [2]: 0.00727 µM

GACGUUGGAGGAUAUACACGAGUGCUCAGUUGGCCCGGUCGACAUGAGGAUCACCCAUGUAGAAGGCCGACACU
apparent Kd [3]: 0.0176 µM
apparent Kd [4]: 0.0228 µM

CUCUUGUCAGGAUAUCUAAGCUGCCUCCCAGUAGCCGAAUUAGAGAAGGGACAUGAGGAUCACCCAUGUAAACG
apparent Kd [3]: 0.105 µM
apparent Kd [4]: 0.0343 µM

AGGUUGUGAGGAUAUUAGUUAUAUGAAUGGAGGAGUAUGGCUGAGAAGGCACAUGAGGAUCACCCAUGUAGAUC
apparent Kd [3]: 0.12 µM
apparent Kd [4]: 0.42 µM

UUUAAGGAAGGAUAUACAAUAUAAAUAAUAUCCUCAUUAUUACAUGAGGAUCACCCAUGUAGAAGGUCCAAUUU
apparent Kd [3]: 0.119 µM
apparent Kd [4]: 0.368 µM

GGAUCUGAAACAGAUCCAAUACGAACAUGAGGAUCACCCAUGUAGGAUAUGCUACUCAAAGAGUAGCAGAAGGACAUGUGUCUU
apparent Kd [3]: 0.0243 µM
apparent Kd [4]: 0.147 µM

GUAGCAUAGACAGGAUAUUCAUAUAAUAAAUAAACAUGAGGAUCACCCAUGUGGCGAAAGCCUUGGGAGAAGGGUCAAUGCUAC
apparent Kd [1]: 1.07 µM
apparent Kd [2]: 0.0821 µM

UGCUAAUUGUAGAAGGGUGACAUGAGGAUCACCCAUGUGCACGCGCGAUUUACGGCGCGCGUGCCACAGGAUAUACAGUUGAGU
apparent Kd [1]: 0.0581 µM
apparent Kd [2]: 0.0346 µM

GGUUAAUAUCGAGGAUAUGUCUAGACACAUGAGGAUCACCCAUGUAUGUGUAUAGAAGGCGAUAUUAACAGCAUGUUACAUGCG
apparent Kd [1]: 0.0388 µM
apparent Kd [2]: 0.0164 µM

GUGCCUUGGGAGAAGGCCCAAUGCAAAGCAUAGGGAGGAUAUUCAUAUAAUAAAUAAACAUGAGGAUCACCCAUGUGGCACAAA
apparent Kd [1]: 0.479 µM
apparent Kd [2]: 0.0333 µM

AGUUACAAACACAACAUGAGGAUCACCCAUGUACUCUCAUGUAAGGAUAUACAUUCGUAUAGAAAGUAGAAGGUACUAAUUAUG
apparent Kd [1]: 0.515 µM
apparent Kd [2]: 0.34 µM

GUCAGCUCGUGAGGAUAUACAACACUGCUUCGGCAGUGUAUUAAGAUCACAUGAGGAUCACCCAUGUAGAAGGCACGAGCGGAU
apparent Kd [3]: 0.0144 µM
apparent Kd [4]: 0.244 µM

UGUCGGAGCAGAGGAUAUAUACAUGAGGAUCACCCAUGUAAAGAUCAAAGCUGGAAACAGCAAGUAUAGAAGGCUGCUCCGACA
apparent Kd [3]: 0.12 µM
apparent Kd [4]: 0.295 µM

UUACUCAUGUAAGGAUAUGCAGCCGUUUCGGCUGCAGAAGGUACUAUAAUACAUGAGGAUCACCCAUGUCUAUAAAAUAAAGGC
apparent Kd [1]: 0.0489 µM
apparent Kd [2]: 0.0502 µM

AAGUAGAUCCGAGGAUAUACAAUCUGGAAACGGUACAUGAGGAUCACCCAUGUAGAAGGCGGAUCUACAGGUACUAAAGUACCA
apparent Kd [3]: 0.0074 µM
apparent Kd [4]: 0.0164 µM

AAGGAUAGAGGAUAUACGUAGAUACAGAUUCAUGUAGAACUACAUGAGGAUCACCCAUGUAGAAGGCUAUCCUA
apparent Kd [3]: 0.0288 µM
apparent Kd [4]: 0.299 µM

UUCUUGGCAGGAUAUGCUUUUUUAGACAUGAGGAUCACCCAUGUGAUGAUUAUUGGUUUUGCAGAAGGGCCUUAAU
apparent Kd [3]: 0.0536 µM
apparent Kd [4]: 0.0876 µM

AUGUCUUAGUAGAAGGGACAUCGGCUGGUAAGCAUCAUCUCCUUCUCACAUGAGGAUCACCCAUGUCAGGAUAUACUAAGAUAC
apparent Kd [4]: 0.0385 µM

AAUAACAGAGGAUAUACUAUUUUAUGUGUUUGUUGUUUUGAACAUGAGGAUCACCCAUGUAGAAGGCUGAGUAA
apparent Kd [3]: 0.0279 µM
apparent Kd [4]: 0.0303 µM

AUAUGGAAUACAGGAUAUGUAAGUUUUAAGUGUAUUGGUUAUUACUUAACAACAGAAGGGUAUUACAUGAGGAUCACCCAUGUA
apparent Kd [1]: 0.0128 µM
apparent Kd [2]: 0.01 µM

ACAUGUCGUGAGAAGGACGGCGUGCAUAGCGCCGUAGGAUAUCAAGACAUGAGGAUCACCCAUGUACGCGUGUCCAGCCGUGCU
apparent Kd [3]: 0.0652 µM
apparent Kd [4]: 0.342 µM

GGAUAGGACAGAGGAUAUACGGGCUAGAGAUACUAGCAAAAUUUCCUCACAUGAGGAUCACCCAUGUAGAAGGCUGUCCUAUCG
apparent Kd [3]: 0.0701 µM
apparent Kd [4]: 0.864 µM

GCACUGGCAGGAUAUACAUGAGGAUCACCCAUGUGACCCUUGAAGUACUCGCGUACUCGUAGAAGGGCCUGUGC
apparent Kd [3]: 0.102 µM
apparent Kd [4]: 0.52 µM

UUGAUGUCAUCAGGAUAUAGUAUUUAAGACAUAUCUUCUUUCAAACAUGAGGAUCACCCAUGUCGCUAGAAGGGAUGAAUGAUU
apparent Kd [3]: 0.0166 µM
apparent Kd [4]: 0.0144 µM

CGUAUAUGGGAGAAGGCAUGUUCCAAAGGGCCAUGAGGAUAUCCUAAGUGUACGCUUUGCGACAUGAGGAUCACCCAUGUAGCA
apparent Kd [1]: 0.00895 µM
apparent Kd [2]: 0.00634 µM

AUCAGCUCGUCAGGAUAUACAUCACUGCUUCGGCAGUGUGGUAAGAUCACAUGAGGAUCACCCAUGUAGAAGGGACGAGCUGAU
apparent Kd [3]: 0.0139 µM
apparent Kd [4]: 0.217 µM

UAUUAAUACGAAGGAUAUGGUUACAUGAGGAUCACCCAUGUAUGUAUUUUGAUCUAAUAAUUUAACCAGAAGGUCGAAUAUAAA
apparent Kd [3]: 0.0406 µM
apparent Kd [4]: 0.0773 µM

AAUAACAGAGGAUAUACUGUUUUAUGUGUUUGUUGUUUUAAACAUGAGGAUCACCCAUGUAGAAGGCUGAAUGA
apparent Kd [3]: 0.0265 µM
apparent Kd [4]: 0.0252 µM

CAGUUUUGAGGAUAUCCAUCCUCCUACAUGAGGAUCACCCAUGUUUCCCUCUGGGUUUUCGGAGAAGGCAGUUAUC
apparent Kd [3]: 0.341 µM
apparent Kd [4]: 0.251 µM

CGGCAAUGACGAGGAUAUAGACAUGAGGAUCACCCAUGUAACAGUAUUACAGGGCGUCUUCUCGGCUAGAAGGCGUUCUAUGCC
apparent Kd [3]: 0.0593 µM
apparent Kd [4]: 0.0626 µM

UAAUCUCAGAUAGGAUAUAUAGGAUGAUUUAAGACUGAACAUGAGGAUCACCCAUGUGAUUAUCUGUAGAAGGAUCAAUUAGCC
apparent Kd [1]: 0.476 µM
apparent Kd [2]: 0.365 µM
